Source: ChEMBL document CHEMBL3102767, “Identifying novel targets in renal cell carcinoma: design and synthesis of affinity chromatography reagents” (Bioorg Med Chem, 2014)

Tests used:
[1] = Selectivity ratio of IC50 for human RCC4/VHL cells to IC50 for human RCC4 cells; assay type: functional
Summary of the method: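 IC50 values from 4-day XTT growth inhibition in RCC4/VHL and parental RCC4 cells (serial dilution from 40 µM top, triplicate); ratio taken as RCC4/VHL IC50 over RCC4 IC50.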

[2] = Cytotoxicity against human RCC4 cells after 4 days by XTT assay; assay type: functional, cell-based; details: RCC4, 96 h
Summary of the method: (§1)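 RCC4 (VHL-null) and RCC4/VHL (VHL reintroduced) cells kept in DMEM plus 10% FCS. After 4 d, media removed; XTT (0.3 mg/mL) with N-methyl dibenzopyrazine methyl sulfate in phenol red-free media added, 1–2 h at 37 °C. IC50 = concentration giving 50% growth inhibition.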

[3] = Cytotoxicity against human RCC4/VHL cells after 4 days by XTT assay; assay type: functional, cell-based; details: 96 h; summary of the method: as §1

Row | Structure (SMILES) | Ratio IC50 [1] | IC50 [2] | IC50 [3]
1 | Cc1cccc(Nc2nc(-c3ccncc3-c3cn(CCOCCOCCOCCOCCOCCOCCN)nn3)cs2)c1.O=C(O)C(F)(F)F | 1.3 | 2900 nM | 3.9 µM
2 | Cc1cccc(S(=O)(=O)NCc2ccc(C(=O)Nc3cccnc3)cc2)c1 | > 100 | < 1000 nM | 
3 | NCCOCCOCCOCCOCCOCCOCCCc1ccc(S(=O)(=O)NCc2ccc(C(=O)Nc3ccccc3)cc2)cc1 |  | > 40000 nM | > 40 µM
4 | CCN(c1cccc(C)c1)c1nc(-c2ccnc(-c3cn(CCOCCOCCOCCOCCOCCOCCN)nn3)c2)cs1 |  | > 40000 nM | > 40 µM
5 | NCCOCCOCCOCCOCCOCCOCCCc1ccc(S(=O)(=O)NCc2ccc(C(=O)Nc3cccnc3)cc2)cc1 | >5 | 7900 nM | > 40 µM
6 | Cc1cccc(Nc2nc(-c3ccncc3)cs2)c1 | 19 | 2100 nM | 40 µM
7 | Cn1ccc(-c2cccc(S(=O)(=O)NCc3ccc(C(=O)Nc4cccnc4)cc3)c2)n1 | >100 | < 1000 nM | 
8 | NCCOCCOCCOCCOCCOCCOCC#Cc1ccc(S(=O)(=O)NCc2ccc(C(=O)Nc3cccnc3)cc2)cc1 | >7 | 5800 nM | > 40 µM
9 | CCN(c1cccc(C)c1)c1nc(-c2ccncc2-c2cn(CCOCCOCCOCCOCCOCCOCCN)nn2)cs1 |  | > 40000 nM | > 40 µM
10 | Cl.O=C(Nc1cccnc1)c1ccc(CNS(=O)(=O)c2ccc(CN3CCOCC3)cc2)cc1 | >100 | < 1000 nM | 
11 | CN1CCN(Cc2ccc(S(=O)(=O)NCc3ccc(C(=O)Nc4cccnc4)cc3)cc2)CC1 | >100 | < 1000 nM | 
12 | CC(C)(C)c1ccc(S(=O)(=O)NCc2ccc(C(=O)Nc3cccnc3)cc2)cc1 | >250 | 160 nM | > 40 µM
13 | Cc1cccc(Nc2nc(-c3ccnc(-c4cn(CCOCCOCCOCCOCCOCCOCCN)nn4)c3)cs2)c1 |  | > 40000 nM | > 40 µM
14 | Cc1cccc(Nc2nc(-c3ccnc(-c4cn(CCCCCCN)nn4)c3)cs2)c1.O=C(O)C(F)(F)F | 1.5 | 1700 nM | 2.6 µM
15 | CN1CCN(c2ccc(S(=O)(=O)NCc3ccc(C(=O)Nc4cccnc4)cc3)cc2)CC1 | >100 | < 1000 nM | 
16 | COc1ccc(S(=O)(=O)NCc2ccc(C(=O)Nc3cccnc3)cc2)cc1OC | >100 | < 1000 nM | 
